From ChEMBL document CHEMBL1129316, “Inhibitors of human immunodeficiency virus type 1 protease containing 2-aminobenzyl-substituted 4-amino-3-hydroxy-5-phenylpentanoic acid: synthesis, activity, and oral bioavailability” (J Med Chem, 1996)

Experiments:
[1] = Oral Bioavailability was measured as Maximal observed concentration (Cmax) value at dose 125 mg/kg;b = No compound detectable in blood above the detection limit of 0.1 uM; assay type: ADME, organism-based; set-up: dose 125 mg/kg, route oral; settings: in vivo
In short: (§1)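 Female Balb/c mice, fasted 24 h before and during the study, water ad libitum. Dosed by oral gavage at 125 mg/kg in a liquid formulation. Heparinized whole blood sampled at various times, methanol-extracted, cleaned on sulfobenzyl SPE, then RP-C18 HPLC with UV at 200 nm against an internal standard. Cmax taken as observed; AUC calculated. Detection limit 0.1 µM.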

[2] = Oral Bioavailability was measured as area-under-curve(AUC) value at dose 125 mg/kg; b = No compound detectable in blood above the detection limit of 0.1 uM; assay type: ADME, organism-based; settings: in vivo; in short: as §1
[3] = Solubility (phosphate-buffered saline, pH =7.4); assay type: physicochemical; settings: read-out: S
In short: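 About 1 mg of lyophilized amorphous inhibitor in 1 mL PBS (pH 7.4), vortexed 1 min and sonicated 30 min at 37 °C. Filtered, then centrifuged at 100 000 rpm for 30 min. Supernatant run on RP-C18 HPLC (10 mM NH4OAc/CH3CN 50/50, UV 210 nm) and quantified by external standard. Minimum detectable 0.1 µg/mL.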

[4] = system: Human immunodeficiency virus 1; assay: Antiviral activity against HIV-1, IIIB, in MT-4 Cells; assay type: functional, organism-based; settings: Human immunodeficiency virus 1, MT4
In short: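 HIV-1 strain IIIB-induced cytopathic effect in HTLV-I-transformed MT4 cells. Virus adsorbed to cells at 1 × 10⁶ cells/mL, 37 °C, 1 h. Compounds added postadsorption, final 1 × 10⁵ cells/mL. Inoculum set to kill 90% of cells in 5 days. Mock-infected and compound-only controls run. DMSO ≤0.3%, medium with 10% FBS. Viability read by MTT after 5 days. Mean of repeat determinations.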

[5] = target: T1, Human immunodeficiency virus type 1 protease (Human immunodeficiency virus 1, UniProt Q72874); assay: Binding affinity against HIV-1 protease (HIV-1 PR); d indicates no activity at 3 uM
In short: (§2)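 Recombinant HIV-1 PR expressed in E. coli JM105 and purified to homogeneity. Enzyme incubated at 37 °C in 0.1 M MES, 0.37 M NaCl, 4 mM EDTA, pH 6.25, with 280 µM chromogenic nonapeptide substrate (pNph). Initial rates taken from the absorbance decrease at 298 nm. IC50 fitted, then Ki = (IC50 − Et/2)/(1 + S/Km). Mean of two determinations; DMSO ≤5%.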

MT4 = assay: Antiviral Activity against HIV-1, IIIB, in MT-4 Cells; d indicates no activity at 3 uM; assay type: functional, cell-based, Homo sapiens
In short: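 MT4 cells infected with HIV-1 IIIB; virus adsorbed at 1 × 10⁶ cells/mL, 37 °C, 1 h, then plated at 1 × 10⁵ cells/mL with compound added postadsorption. Inoculum set to kill 90% of cells in 5 days. Incubated 5 days; viability of infected and mock-infected cells by MTT, read spectrophotometrically. Medium with 10% FBS; DMSO ≤0.3%. Values given as mean ± SD, n in parentheses.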

[6] = Oral Bioavailability was measured as area-under-curve(AUC) value at dose 125 mg/kg;b = No compound detectable in blood above the detection limit of 0.1 uM; assay type: ADME, organism-based; settings: in vivo; in short: as §1
[7] = target: T1, Human immunodeficiency virus type 1 protease; assay: Binding affinity against HIV-1 protease; in short: as §2
[8] = Oral Bioavailability was measured as Maximal observed concentration (Cmax) value at dose 125 mg/kg; b denotes No compound detectable in blood above the detection limit of 0.1 uM; assay type: ADME, organism-based; set-up: dose 125 mg/kg, route oral; settings: in vivo; in short: as §1
[9] = Oral Bioavailability was measured as area-under-curve(AUC) value at dose 125 mg/kg; b denotes No compound detectable in blood above the detection limit of 0.1 uM; assay type: ADME, organism-based; settings: in vivo; in short: as §1

## CC(C)(C)[C@H](NC(=O)OCc1ccccc1)C(=O)N[C@@H](Cc1ccccc1)[C@@H](O)[C@@H](NCc1ccc(CNC(=O)OCc2ccccc2)cc1)C(=O)N[C@H]1c2ccccc2C[C@H]1O
[1]
  Cmax: No compound detectable
[2]
  AUC: No compound detectable
[3]
  solubility: < 1 µM
[4]
  IC50: 0.142 µM

## COc1ccc(CN[C@@H](C(=O)N[C@H](CO)c2ccccc2)[C@H](O)[C@H](Cc2ccccc2)NC(=O)OC(C)(C)C)cc1
[5]
  Ki: No activity
MT4
  IC50: No activity

## COc1ccc(CN[C@@H](C(=O)NC2c3ccccc3C[C@H]2O)[C@H](O)[C@H](Cc2ccccc2)NC(=O)[C@@H](NC(=O)/C=C/c2ccc(OC)c(O)c2)C(C)(C)C)cc1 (stereo not given in full)
[6]
  AUC: No compound detectable
[1]
  Cmax: No compound detectable
[4]
  IC50: 0.125 µM
[7]
  Ki: 0.0058 µM

## CC(C)(C)[C@H](NC(=O)OCc1ccccc1)C(=O)N[C@@H](Cc1ccccc1)[C@@H](O)[C@@H](NCc1ccc(CNC(=O)CCc2nc3ccccc3[nH]2)cc1)C(=O)N[C@@H]1c2ccccc2C[C@H]1O
[8]
  Cmax: No compound detectable
[9]
  AUC: No compound detectable
[3]
  solubility: < 1 µM
[4]
  IC50: 0.161 µM
[7]
  Ki: 0.0041 µM
